Experimental findings from ChEMBL document CHEMBL1157467, “Discovery of nonsteroidal 17beta-hydroxysteroid dehydrogenase 1 inhibitors by pharmacophore-based screening of virtual compound libraries” (J Med Chem, 2008) are described below.

Structures are written as SMILES. Activity calls are given as the source filed them. The rule behind the calls is not given here.

The target in assay [1] is T1, 17-beta-hydroxysteroid dehydrogenase type 1 (Homo sapiens) (UniProt P14061).
T1 sequence (whole entry): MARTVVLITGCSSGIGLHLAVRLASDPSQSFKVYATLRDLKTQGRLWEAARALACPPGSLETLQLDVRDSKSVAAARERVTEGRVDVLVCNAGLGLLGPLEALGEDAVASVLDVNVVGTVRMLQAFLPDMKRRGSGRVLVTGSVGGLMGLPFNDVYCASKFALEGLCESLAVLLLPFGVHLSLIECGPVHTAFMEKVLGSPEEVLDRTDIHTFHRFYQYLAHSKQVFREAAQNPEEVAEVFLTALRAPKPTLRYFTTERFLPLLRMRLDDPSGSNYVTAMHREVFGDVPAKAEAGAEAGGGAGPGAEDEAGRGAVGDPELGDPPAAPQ
Kind of assay: Inhibition of human recombinant 17beta-HSD1 expressed in HEK293 cell lysate assessed as conversion of radiolabeled estrone to estradiol at 20 uM. Also noted: scale not given: the % may be the effect or the level left. Type of assay: cell-free. The procedure, abridged:
(§1)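 HEK-293 cells transiently transfected with human 17β-HSD1 by calcium phosphate were harvested 48 h later, and the pellets were frozen at -70 °C. Pellets were resuspended in 50 mM potassium phosphate, 20% glycerol and 1 mM EDTA. Conversion of 200 nM radiolabeled estrone to estradiol was measured immediately with 500 µM NADPH. […] DMSO was ≤0.1%. Values are mean ± SD from three independent experiments.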

The target in assay [2] is T2, 17-beta-hydroxysteroid dehydrogenase type 1 (Homo sapiens, UniProt P14061).
T2 sequence (P14061 whole entry): T1 sequence (whole entry)
Kind of assay: Inhibition of human recombinant 17beta-HSD1 expressed in HEK293 cell lysate assessed as conversion of radiolabeled estrone to estradiol. Type of assay: cell-free. The procedure, abridged: as §1

Assay [3] has as its target T3, 17-beta-hydroxysteroid dehydrogenase type 2 (Homo sapiens) (UniProt P37059).
T3 sequence (whole entry): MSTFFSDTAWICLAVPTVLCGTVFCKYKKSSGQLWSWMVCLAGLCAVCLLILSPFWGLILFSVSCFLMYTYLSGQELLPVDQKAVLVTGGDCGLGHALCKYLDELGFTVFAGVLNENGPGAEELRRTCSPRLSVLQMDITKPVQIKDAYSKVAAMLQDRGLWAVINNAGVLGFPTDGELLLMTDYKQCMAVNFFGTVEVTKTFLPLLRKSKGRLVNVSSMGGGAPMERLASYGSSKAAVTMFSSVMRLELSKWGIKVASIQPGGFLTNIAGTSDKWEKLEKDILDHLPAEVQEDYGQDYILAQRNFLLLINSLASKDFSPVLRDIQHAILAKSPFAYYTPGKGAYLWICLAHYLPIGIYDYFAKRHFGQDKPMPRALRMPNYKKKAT
Kind of assay: Inhibition of human recombinant 17beta-HSD2 expressed in HEK293 cell lysate assessed as conversion of radiolabeled estrone to estradiol at 40 uM. Also noted: scale not given: the % may be the effect or the level left. Type of assay: cell-free.

Assay [4] deals with T4, 17-beta-hydroxysteroid dehydrogenase type 2 (Homo sapiens, UniProt P37059).
T4 sequence (P37059 whole entry): T3 sequence (whole entry)
Put plainly: Inhibition of human recombinant 17beta-HSD2 expressed in HEK293 cell lysate assessed as conversion of radiolabeled estrone to estradiol. Type of assay: cell-free.

Assay [5] deals with T5, 17-beta-hydroxysteroid dehydrogenase type 3 (Homo sapiens) (UniProt P37058).
T5 sequence (whole entry): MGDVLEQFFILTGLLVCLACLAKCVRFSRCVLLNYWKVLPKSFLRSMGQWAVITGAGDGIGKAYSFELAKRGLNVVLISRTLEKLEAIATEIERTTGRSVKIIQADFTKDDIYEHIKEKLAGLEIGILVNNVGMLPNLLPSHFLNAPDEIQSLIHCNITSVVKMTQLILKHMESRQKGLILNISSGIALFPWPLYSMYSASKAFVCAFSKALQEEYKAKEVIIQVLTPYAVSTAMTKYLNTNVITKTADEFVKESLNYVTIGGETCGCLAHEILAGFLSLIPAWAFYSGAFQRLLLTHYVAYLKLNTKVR
Kind of assay: Inhibition of human recombinant 17beta-HSD3 expressed in intact HEK293 cells assessed as conversion of androstenedione to testosterone at 20 uM. Type of assay: cell-based. Also noted: scale not given: the % may be the effect or the level left. The procedure, abridged: (§2)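 17β-HSD3 or 17β-HSD5 was transiently expressed in HEK-293 cells. Conversion of androstenedione to testosterone was measured in intact cells without added cofactor. Compounds were tested at 20 µM, with final DMSO ≤0.1%. Values are mean ± SD from three independent experiments.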

Assay [6] concerns the target T6, Aldo-keto reductase family 1 member C3 (Homo sapiens) (UniProt P42330).
T6 sequence (whole entry): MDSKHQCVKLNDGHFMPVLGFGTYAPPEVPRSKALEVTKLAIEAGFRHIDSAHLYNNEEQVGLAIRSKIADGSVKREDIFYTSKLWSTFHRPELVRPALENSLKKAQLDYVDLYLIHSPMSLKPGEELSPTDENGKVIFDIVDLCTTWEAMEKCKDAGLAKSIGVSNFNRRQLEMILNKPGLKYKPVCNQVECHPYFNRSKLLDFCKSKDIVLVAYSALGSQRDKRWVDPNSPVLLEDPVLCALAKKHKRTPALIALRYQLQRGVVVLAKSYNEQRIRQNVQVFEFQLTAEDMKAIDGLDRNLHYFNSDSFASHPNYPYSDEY
Kind of assay: Inhibition of human recombinant 17beta-HSD5 expressed in intact HEK293 cells assessed as conversion of androstenedione to testosterone at 20 uM after 24 hrs. Type of assay: cell-based. Also on record: scale not given: the % may be the effect or the level left. Put shortly: as §2

Assay [7] deals with T3, 17-beta-hydroxysteroid dehydrogenase type 2 (Homo sapiens). Put plainly: Inhibition of human recombinant 17beta-HSD2 expressed in HEK293 cell lysate assessed as conversion of radiolabeled estrone to estradiol at 20 uM. Also noted: scale not given: the % may be the effect or the level left. Type of assay: cell-free.
Assay [8] has as its target 11-beta-hydroxysteroid dehydrogenase 1 (Homo sapiens, UniProt P28845). Kind of assay: Inhibition of human recombinant 11beta-HSD1 expressed in HEK293 cell lysate assessed as conversion of radiolabeled estrone to estradiol at 20 uM. Type of assay: cell-free. Also noted: scale not given: the % may be the effect or the level left.

Sequence of 11-beta-hydroxysteroid dehydrogenase 1 (P28845 whole entry, looked up): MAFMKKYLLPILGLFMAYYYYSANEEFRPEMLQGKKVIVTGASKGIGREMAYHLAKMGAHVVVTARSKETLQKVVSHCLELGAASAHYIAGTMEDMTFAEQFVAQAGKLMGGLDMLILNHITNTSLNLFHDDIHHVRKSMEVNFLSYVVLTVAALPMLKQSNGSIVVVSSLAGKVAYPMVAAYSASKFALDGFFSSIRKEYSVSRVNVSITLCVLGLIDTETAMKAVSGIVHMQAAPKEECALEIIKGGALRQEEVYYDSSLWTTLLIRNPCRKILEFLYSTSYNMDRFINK

As for `O=c1c(-c2ccc(O)cc2)coc2cc(O)cc(O)c12` [GENISTEIN], the Activity in assay [1] came out at 17%; in assay [3], 15.7%. The IC50 in assay [2] is 2.21 µM.

For the compound `COc1ccc(-c2coc3cc(O)cc(O)c3c2=O)cc1` [BIOCHANIN], the Activity was determined as 45% in assay [1] and 10.1% in assay [3]. In assay [4], the IC50 was found to be 9.9 µM.

`O=C1C[C@@H](c2ccc(O)cc2)Oc2cc(O)cc(O)c21` [NARINGENIN]: the Activity was found to be 17.2% in assay [1] and 12.6% in assay [3]. The concentration for half-maximal inhibition (IC50) in assay [4] amounted to 14.4 µM; in assay [2], 4.96 µM.

Consider `CCOP(=O)(Nc1ccc2c(c1)Cc1c-2cc(Cl)c(NC(C)=O)c1Cl)OCC`, for which the Activity was 86% in assay [5]; 90% in assay [1]; 84% in assay [6]; 79% in assay [7]; 87% in assay [8].

For the compound `O=c1cc(-c2ccc(O)cc2)oc2cc(O)cc(O)c12` [APIGENIN], the Activity in assay [1] turned out to be 10%; in assay [3], 25.2%. For the same compound, the concentration for half-maximal inhibition (IC50) was more than 20 µM in assay [4] and 0.71 µM in assay [2].

Take `O=C1CC(c2ccccc2)Oc2ccc(O)cc21` (configuration not stated): the Activity in assay [1] amounted to 102%; in assay [3] it was 42.5%.

On to `COC(C(=O)Nc1ccc(-c2ccc(NC(=O)C(OC)c3ccccc3)c(C)c2)cc1C)c1ccccc1` (configuration not stated), for which the Activity in assay [5] is 96%; in assay [1], 84%; in assay [7], 59%; in assay [8], 110%. Besides, the outcome in assay [6] was inactive.

Turning to `COc1c2c(cc3c1C1Oc4c(ccc(O)c4CC=C(C)C)C1CO3)OC(C)(C)C=C2` (configuration not stated), the Activity was 55% in assay [5], 54% in assay [1], 86% in assay [7] and 96% in assay [8]. For the same compound, the outcome in assay [6] was inactive. Besides, the IC50 in assay [2] came out at 19 µM.

As for `O=c1c(-c2ccc(O)cc2)coc2cc(O)ccc12`, the values for the Activity in assay [1] and in assay [3] were 35% and 58.3%, respectively.

Take `O=c1c(O)c(-c2ccc(O)cc2)oc2cc(O)cc(O)c12` [KAEMPFEROL]: the results for the Activity in assay [1] and in assay [3] were 13% and 4.83%, respectively. In addition, the figures for the IC50 in assay [4] and in assay [2] were 0.36 µM and 1.05 µM, respectively.

`COc1ccc([C@@H]2CC(=O)c3c(O)cc(O)cc3O2)cc1O`: the Activity in assay [1] worked out at 44%; in assay [3], 36.4%.

Turning to `CC1(C)[C@@H](O)CC[C@]2(C)[C@H]3C(=O)C=C4[C@@H]5C[C@@](C)(C(=O)O)CC[C@]5(C)CC[C@@]4(C)[C@]3(C)CC[C@@H]12`, the figures for the Activity in assay [1] and in assay [3] were 53% and 24.5%, respectively.

In the case of `O=S1OCC2C(CO1)C1(Cl)C(Cl)=C(Cl)C2(Cl)C1(Cl)Cl` (configuration not stated) [ENDOSULFAN], the Activity in assay [1] came out at 25%; in assay [3], 51.1%. Moreover, the IC50 in assay [2] was 48.2 µM.

As to `Cc1cc(/C=N/NC(=O)C(O)(c2ccccc2)c2ccccc2)c(C)n1-c1ccc(O)cc1`, the Activity in assay [5] was determined as 76%; in assay [1], 73%; in assay [7], 113%; in assay [8] it was 90%. Further, the outcome in assay [6] was inactive.

As for `CCCCC(=O)Nc1sc2c(c1C(=O)OCC)CCC(/C=N/O)=C2Cl`, the Activity in assay [5] was 89%; in assay [1] it was 76%; in assay [7] it was 48%; in assay [8] it was 106%. For the same compound, the result in assay [6] was inactive.

For the compound `O=c1cc(-c2ccccc2)oc2cc(O)ccc12` [7-HYDROXYFLAVONE], the Activity was determined as 16% in assay [1] and 23.1% in assay [3]. For the same compound, the figures for the IC50 in assay [4] and in assay [2] were more than 20 µM and 5.25 µM, respectively.

As to `O=C1CC(c2ccccc2O)Oc2ccccc21` (configuration not stated), the results for the Activity in assay [1] and in assay [3] were 95% and 50.7%, respectively.

`Cc1cc2c(C(C)C)c(O)c(O)c(C=O)c2c(O)c1-c1c(C)cc2c(C(C)C)c(O)c(O)c(C=O)c2c1O`: the Activity in assay [1] was determined as 60%; in assay [3], 64.8%.

`CCCCN(C)C(=O)CCCCCS[C@@H]1C[C@@H]2[C@H](CC[C@]3(C)[C@@H](O)CC[C@@H]23)c2ccc(O)cc21`: the half-maximal inhibitory concentration (IC50) in assay [2] stood at 0.17 µM.

In the case of `C[C@]12CC[C@@H]3c4ccc(O)cc4CC[C@H]3[C@@H]1C[C@H](CCCCCCCCC(=O)OC[C@H]1O[C@@H](n3cnc4c(N)ncnc43)[C@H](O)[C@@H]1O)[C@@H]2O`, in assay [2], the inhibition constant Ki is 0.003 µM.

Turning to `O=C1CC(c2ccccc2)Oc2ccccc21` (configuration not stated), the Activity in assay [1] was found to be 110%; in assay [3] it was 70.7%.

Turning to `Cc1cc(-c2ccc(NS(=O)(=O)c3ccccc3)c(C)c2)ccc1NS(=O)(=O)c1ccccc1`, the Activity was 92% in assay [5], 64% in assay [1], 56% in assay [7] and 101% in assay [8]. In addition, in assay [6], the result was inactive.

For the compound `O=c1cc(-c2ccccc2)oc2ccccc12`, the Activity was 94% in assay [1] and 63.9% in assay [3].

With `O=C1CC(c2ccc(O)cc2)Oc2ccccc21` (configuration not stated), the values for the Activity in assay [1] and in assay [3] were 99% and 63.6%, respectively.

As to `O=c1c(O)c(-c2ccc(O)c(O)c2)oc2cc(O)cc(O)c12` [QUERCETIN], the Activity in assay [1] came to 65%; in assay [3], 6.07%. Also, in assay [4], the IC50 stood at 1.54 µM.

Regarding `Cc1cc(OCCOc2ccc(N)cc2)ccc1N1C(N)=NC(N)=NC1(C)C`, the Activity in assay [5] came out at 99%; in assay [1], 84%; in assay [7], 59%; in assay [8], 99%. The outcome in assay [6] was inactive.

For `Cc1c(/C=N/N=C2\CC[C@H]3[C@@H]4CCc5cc(O)ccc5[C@H]4CC[C@]23C)cnn1C`, the Activity in assay [5] amounted to 75%; in assay [1], 34%; in assay [7], 63%; in assay [8] it was 81%. Besides, the result in assay [6] was inactive. For the same compound, in assay [2], the IC50 was determined as 33 µM.

For the compound `O=S(=O)(Nc1ccccc1)c1ccc2c(c1)Cc1cc(S(=O)(=O)Nc3ccccc3)ccc1-2`, the Activity came to 80% in assay [5], 75% in assay [1], 76% in assay [7] and 56% in assay [8]. The outcome in assay [6] was inactive.

As to `O=c1cc(-c2ccccc2)oc2cc(O)cc(O)c12`, the values for the Activity in assay [1] and in assay [3] were 34% and 32.8%, respectively.

On to `CCOc1cc(/C=N/NC(=O)c2ccccn2)c(Br)c(Br)c1O`, for which the Activity came out at 95% in assay [5], 88% in assay [1], 55% in assay [7] and 68% in assay [8]. In assay [6], the outcome was inactive.
